# pIC50: −log10 of the molar value. Calls of active or inactive are those of the source. The rule behind the calls is not given here.
# What was measured:
# [1] = biological target: T1, G-protein coupled receptor (Canis lupus familiaris) (UniProt Q2A652); experiment: Antagonist activity at dog CRTH2 receptor assessed as inhibition of calcium flux by cell-based FLIPR assay; format: functional
# T1 sequence (whole entry): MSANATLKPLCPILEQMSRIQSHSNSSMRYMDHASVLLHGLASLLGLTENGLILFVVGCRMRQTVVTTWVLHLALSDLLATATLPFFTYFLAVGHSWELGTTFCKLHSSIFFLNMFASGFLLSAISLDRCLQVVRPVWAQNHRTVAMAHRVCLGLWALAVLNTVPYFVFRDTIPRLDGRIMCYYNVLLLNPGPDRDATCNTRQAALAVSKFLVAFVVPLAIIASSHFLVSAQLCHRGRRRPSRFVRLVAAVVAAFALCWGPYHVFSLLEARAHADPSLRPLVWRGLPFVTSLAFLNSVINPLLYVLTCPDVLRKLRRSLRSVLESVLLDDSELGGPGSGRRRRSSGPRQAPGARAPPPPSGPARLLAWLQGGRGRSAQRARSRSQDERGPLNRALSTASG
# [2] = biological target: T2, Prostaglandin D2 receptor 2 (Mus musculus) (UniProt Q9Z2J6); experiment: Antagonist activity at mouse CRTH2 receptor assessed as inhibition of calcium flux by cell-based FLIPR assay; format: functional
# T2 sequence (whole entry): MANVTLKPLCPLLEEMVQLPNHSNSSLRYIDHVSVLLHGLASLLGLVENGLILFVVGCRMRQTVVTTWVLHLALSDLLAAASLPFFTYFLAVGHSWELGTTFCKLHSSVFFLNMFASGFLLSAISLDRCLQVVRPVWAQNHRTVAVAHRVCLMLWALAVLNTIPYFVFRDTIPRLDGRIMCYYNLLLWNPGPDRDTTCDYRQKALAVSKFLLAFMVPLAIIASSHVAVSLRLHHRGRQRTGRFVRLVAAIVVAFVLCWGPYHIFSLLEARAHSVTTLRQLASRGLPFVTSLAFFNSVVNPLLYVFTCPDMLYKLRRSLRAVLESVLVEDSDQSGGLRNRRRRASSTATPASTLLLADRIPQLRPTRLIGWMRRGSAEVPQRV
# [3] = Protein binding in plasma (unknown origin); format: ADME, cell-free; settings: read-out: PPB
# [4] = biological target: T3, Prostaglandin G/H synthase 1 (Ovis aries, UniProt P05979); experiment: Antagonist activity at ovine COX-1
# T3 sequence (P05979 whole entry): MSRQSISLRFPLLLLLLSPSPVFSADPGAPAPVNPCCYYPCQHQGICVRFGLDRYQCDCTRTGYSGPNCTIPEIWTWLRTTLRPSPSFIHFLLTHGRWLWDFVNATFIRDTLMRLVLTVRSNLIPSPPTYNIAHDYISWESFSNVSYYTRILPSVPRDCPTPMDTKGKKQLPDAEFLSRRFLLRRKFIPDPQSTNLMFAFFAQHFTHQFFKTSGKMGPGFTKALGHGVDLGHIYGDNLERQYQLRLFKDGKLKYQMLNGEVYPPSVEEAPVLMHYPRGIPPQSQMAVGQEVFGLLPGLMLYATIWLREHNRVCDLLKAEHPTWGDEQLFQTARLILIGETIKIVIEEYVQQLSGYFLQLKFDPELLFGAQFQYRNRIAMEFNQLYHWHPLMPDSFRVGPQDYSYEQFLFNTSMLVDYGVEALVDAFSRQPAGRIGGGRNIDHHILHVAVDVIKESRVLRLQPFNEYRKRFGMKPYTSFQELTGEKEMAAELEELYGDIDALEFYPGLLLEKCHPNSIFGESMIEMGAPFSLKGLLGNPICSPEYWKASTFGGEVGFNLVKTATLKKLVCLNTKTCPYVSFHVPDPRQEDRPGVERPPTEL
# [5] = biological target: Prostaglandin E2 receptor EP4 subtype (Homo sapiens, UniProt P35408); experiment: Inhibition of beta-arrestin binding to recombinant human prostanoid EP4 receptor expressed in HEK293 cell membranes by beta-lactamase complementation assay
# [6] = biological target: T4, Prostaglandin E2 receptor EP1 subtype (Homo sapiens, UniProt P34995); experiment: Antagonist activity at human prostanoid EP1 receptor expressed in CHOK1 cells assessed as inhibition of PGE2-induced calcium flux after 60 mins by FLIPR assay; format: functional, cell-based, CHO-K1
# T4 sequence (P34995 whole entry): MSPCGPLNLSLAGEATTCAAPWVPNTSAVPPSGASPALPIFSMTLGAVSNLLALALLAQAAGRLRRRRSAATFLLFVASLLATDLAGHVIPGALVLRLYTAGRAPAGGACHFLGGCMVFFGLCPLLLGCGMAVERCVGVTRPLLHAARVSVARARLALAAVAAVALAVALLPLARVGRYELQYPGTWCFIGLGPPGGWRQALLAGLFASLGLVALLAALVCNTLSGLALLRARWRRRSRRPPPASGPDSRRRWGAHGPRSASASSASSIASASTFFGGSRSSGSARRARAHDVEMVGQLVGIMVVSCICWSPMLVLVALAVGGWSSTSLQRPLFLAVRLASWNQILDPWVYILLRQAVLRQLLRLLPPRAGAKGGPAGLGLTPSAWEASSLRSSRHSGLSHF
# Homo sapiens = species: Homo sapiens; experiment: Selectivity factor, ratio of IC50 for recombinant human prostanoid DP1 receptor to IC50 for recombinant human CRTH2 receptor
# In short: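 hDP₁ IC₅₀ came from competitive [³H]PGD₂ binding on CHO cells stably overexpressing recombinant hDP₁. hCRTh2 IC₅₀ came from [³H]PGD₂ (2.5 nM) displacement on membranes of HEK-293 cells stably expressing hCRTh2, incubated 90 min at room temperature, filtered and counted. f_Sel = IC₅₀(hDP₁)/IC₅₀(hCRTh2).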
# [7] = biological target: T5, Prostaglandin D2 receptor 2 (Homo sapiens, UniProt Q9Y5Y4); experiment: Displacement of [3H]PGD2 from recombinant human CRTH2 receptor expressed in HEK293 cell membranes after 90 mins by scintillation counting analysis
# T5 sequence (Q9Y5Y4 whole entry): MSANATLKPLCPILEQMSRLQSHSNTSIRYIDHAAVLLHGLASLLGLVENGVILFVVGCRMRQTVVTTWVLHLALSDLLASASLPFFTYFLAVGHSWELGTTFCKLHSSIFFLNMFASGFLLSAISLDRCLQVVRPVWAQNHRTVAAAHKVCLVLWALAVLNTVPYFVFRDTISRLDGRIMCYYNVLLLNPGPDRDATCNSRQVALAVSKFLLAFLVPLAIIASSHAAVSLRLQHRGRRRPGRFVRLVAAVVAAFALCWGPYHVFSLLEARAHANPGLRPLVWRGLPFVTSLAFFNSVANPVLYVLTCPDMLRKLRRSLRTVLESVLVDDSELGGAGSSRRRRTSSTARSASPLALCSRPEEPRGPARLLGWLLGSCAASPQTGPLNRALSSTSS
# In short: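 Membranes from HEK293 cells expressing hCRTH2 (80 μg protein/well) in Tris pH 7.4 buffer with NaCl, EDTA, 0.1% BSA were incubated with 2.5 nM [3H]PGD2 for 90 min at room temperature. Nonspecific binding was defined with 10 μM PGD2. Samples were filtered on PEI-soaked GF/C and read by scintillation counting.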
# [8] = biological target: T5, Prostaglandin D2 receptor 2; experiment: Displacement of [3H]PGD2 from recombinant human CRTH2 receptor expressed in HEK293 cell membranes after 90 mins by scintillation counting analysis in presence of human serum albumin
# In short: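 Same hCRTH2 HEK293 membrane [3H]PGD2 (2.5 nM) displacement, 90 min at room temperature, with 0.5% human serum albumin added to the assay buffer; scintillation counting.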
# Chain of Prostaglandin E2 receptor EP4 subtype (P35408 whole entry): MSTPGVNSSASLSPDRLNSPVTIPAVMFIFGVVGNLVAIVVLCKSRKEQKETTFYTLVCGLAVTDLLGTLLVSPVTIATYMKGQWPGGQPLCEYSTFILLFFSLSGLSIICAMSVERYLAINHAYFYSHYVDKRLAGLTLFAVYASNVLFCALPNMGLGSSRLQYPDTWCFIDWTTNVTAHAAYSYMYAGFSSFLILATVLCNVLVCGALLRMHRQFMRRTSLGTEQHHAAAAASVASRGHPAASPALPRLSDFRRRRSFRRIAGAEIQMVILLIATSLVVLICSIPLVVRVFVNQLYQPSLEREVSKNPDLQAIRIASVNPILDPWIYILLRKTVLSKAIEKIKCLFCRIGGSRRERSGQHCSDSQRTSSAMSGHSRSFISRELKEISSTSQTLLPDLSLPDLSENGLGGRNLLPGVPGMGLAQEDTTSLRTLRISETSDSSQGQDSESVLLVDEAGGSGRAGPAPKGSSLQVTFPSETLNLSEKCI
SMILES,inhibition [1],inhibition [2],fraction unbound [3],pIC50 [4],pIC50 [5],pIC50 [6],Ratio IC50 (Homo sapiens),pIC50 [7],pIC50 [8]
O=C(O)Cn1c2c(c3cc(F)ccc31)CN(C(=O)c1cccs1)CC2,Active,Active,< 0.03,< 5.00,< 5.00,< 4.60,> 2500,8.40,7.92
O=C(O)Cn1c2c(c3ccccc31)CN(C(=O)c1cccc3ccccc13)CC2,inactive,,< 0.03,< 5.00,< 5.00,< 4.60,87,8.05,6.38
O=C(O)Cn1c2c(c3cc(F)ccc31)CN(C(=O)CCc1cccc3ccccc13)CC2,Active,Active,< 0.03,< 5.00,< 5.00,< 4.60,> 1000,8.00,7.52
COc1ccc2c(c1)c1c(n2CC(=O)O)CCN(C(=O)c2ccccc2)C1,Active,Active,< 0.03,< 5.00,,< 4.60,,7.21,
O=C(O)Cn1c2c(c3cc(Cl)ccc31)CN(C(=O)c1cccc3ccccc13)CC2,Active,Active,< 0.03,< 5.00,< 5.00,< 4.60,230,8.40,7.19
O=C(O)Cn1c2c(c3cc(F)ccc31)CN(C(=O)c1cccc3ccccc13)CC2 [SETIPIPRANT],inactive,,< 0.03,< 5.00,< 5.00,< 4.60,215,8.22,6.47
O=C(O)Cn1c2c(c3ccccc31)CN(C(=O)c1cccc(Cl)c1)CC2,Active,Active,< 0.03,< 5.00,< 5.00,< 4.60,> 1000,8.00,7.52
O=C(O)Cn1c2c(c3cc(C(F)(F)F)ccc31)CN(C(=O)c1ccccc1)CC2,Active,Active,< 0.03,< 5.00,< 5.00,< 4.60,> 1100,8.05,7.22
O=C(O)Cn1c2c(c3cc(F)ccc31)CN(C(=O)Cc1c[nH]c3ccccc13)CC2,Active,Active,< 0.03,< 5.00,< 5.00,< 4.60,> 2000,8.30,7.46
O=C(O)Cn1c2c(c3ccccc31)CN(C(=O)c1ccccc1)CC2,Active,Active,< 0.03,< 5.00,,< 4.60,> 580,,
O=C(O)Cn1c2c(c3cc(F)ccc31)CN(C(=O)c1cccc(Cl)c1)CC2,inactive,,< 0.03,< 5.00,< 5.00,< 4.60,> 1100,8.05,7.22
O=C(O)Cn1c2c(c3cc(F)cc(Cl)c31)CN(C(=O)c1cccc3ccccc13)CC2,Active,Active,< 0.03,< 5.00,< 5.00,< 4.60,4.1,7.15,6.28
Cc1ccc2c(c1)c1c(n2CC(=O)O)CCN(C(=O)c2cccc3ccccc23)C1,Active,Active,< 0.03,< 5.00,< 5.00,< 4.60,540,8.30,6.72
CCc1ccc(-c2ccc(C(=O)N3CCc4c(c5cccc(Cl)c5n4CC(=O)O)C3)cc2)cc1,Active,Active,< 0.03,< 5.00,< 5.00,< 4.60,5.2,7.64,7.05
O=C(O)Cn1c2c(c3cc(F)cc(Cl)c31)CN(C(=O)c1cccc(Cl)c1)CC2,Active,Active,< 0.03,< 5.00,< 5.00,< 4.60,22,6.72,6.74
O=C(O)Cn1c2c(c3ccccc31)CN(C(=O)C1CCCCC1)CC2,Active,Active,< 0.03,< 5.00,,< 4.60,,7.15,
CCc1ccc(-c2ccc(C(=O)N3CCc4c(c5ccccc5n4CC(=O)O)C3)cc2)cc1,Active,Active,< 0.03,< 5.00,< 5.00,< 4.60,195,8.40,
CC(C)c1ccc2c(c1)c1c(n2CC(=O)O)CCN(C(=O)c2ccccc2)C1,Active,Active,< 0.03,< 5.00,,< 4.60,,7.38,

# Reference: ChEMBL document CHEMBL2385063, “Identification of 2-(2-(1-naphthoyl)-8-fluoro-3,4-dihydro-1H-pyrido[4,3-b]indol-5(2H)-yl)acetic acid (setipiprant/ACT-129968), a potent, selective, and orally bioavailable chemoattractant receptor-homologous molecule expressed on Th2 cells (CRTH2) antagonist” (J Med Chem, 2013)
